Screening data deposited in PubChem BioAssay by several laboratories.
Hep lipid drop = inhibitors of hepatocyte lipid droplet formation, primary screen, imaging, high-throughput imaging, BODIPY stain; 240,000 compounds, 0.4% hits; inhibition, % at 6.5 µM; AML12 mouse hepatocytes, oleate lipid droplets; AID 1656, 2009;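 active = lipid droplet intensity inhibited by at least 50%, with more than 500 cells counted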
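Material – AML12 mouse liver cells · Also added – oleate loading, 100 µM · Compound dosing – 6.5 µM single-point dosing · Times – overnight treatment with compound plus oleate · Measured by – fluorescence imaging, 20x objective, two fields per well · Read-out – percent inhibition of filter-corrected integrated lipid droplet intensity per well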
STAT3 blocker = IL-6 driven STAT3 reporter inhibitors, primary screen, U3A cells, luciferase, luminescence, MLSCN library. AID 862, 2007. inhibition, % at 5.5 µM. IL-6 STAT3-luciferase reporter; host cell line lacks STAT1. 190,000 compounds, 0.89% hits;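 active = inhibition above the mean inhibition across all screened compounds plus 3 SD, cut at about 44% in these data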
Platelet DG rel = inhibitors of platelet dense granule secretion, primary screen, cell-based, MLPCN, human platelets | inhibition, %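 (compounds screened at 7.5 µM in platelet-rich plasma)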 | AID 1663, 2009 | human platelet-rich plasma, SFLLRN dense granule ATP release, luminescence | 300,000 compounds, 0.22% hits;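 active = mean replicate score, as percent of positive control, at or above 50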
H9c2 TAG inh = inhibitors of triacylglycerol accumulation, primary screen, cell-based, uHTS, fluorescence, H9c2; inhibition, % at 12.5 µM; H9c2 cells, Nile Red lipid (TAG) fluorescence; cells loaded with 200 µM oleic acid; 230,000 compounds, 0.66% hits;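 active = pattern-corrected inhibition of lipid staining of at least 50% with the nuclear-stain viability signal not falling by more than 50%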
STAT1 blocker = STAT1 signaling inhibitors, primary screen, cell-based, HTS, luciferase reporter; inhibition, % at 5.5 µM; AID 920, 2007; NIH 3T3 STAT1-luciferase reporter, IFN-gamma, luminescence; 200,000 compounds, 0.35% hits;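 active = inhibition above a set limit, the mean inhibition across all tested compounds plus 3 SD, cut at about 34% in these data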
PPC-1+TRAIL kill = compounds killing PPC-1 cancer cells with TRAIL present, primary screen, TRAIL potentiator project, ATPLite luminescence, uHTS; cell killing (% activity), % at 4 µM or 5 µM; PPC-1 cells + TRAIL, ATPLite viability luminescence; 220,000 compounds, 0.41% hits;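 active = cell killing above 50% in the first pass at 4 µM, then a duplicate retest at 5 µM averaging 50% or more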
Numbers stand for hits; – = inactive; · = no result given; ! = a repeat was not active. Most compounds without a hit are left out; they make up all but 1.5% or so of the library.

SMILES	Hep lipid drop	STAT3 blocker	Platelet DG rel	H9c2 TAG inh	STAT1 blocker	PPC-1+TRAIL kill
COc1cccc(/C=N/Nc2ccc(C(=O)O)cc2)c1O	–	100	95	–	91	–
O=S(=O)(c1ccc2c(c1)OCCO2)N1CCN(c2ncnc3sccc23)CC1	–	61	–	·	38	–
C[C@]12c3[nH]c4cc(-c5ccco5)ccc4c3CCN1C(=O)[C@@H](CC(=O)NCCCn1ccnc1)C[C@@H]2C(=O)N1CCCCC1	·	·	·	–	·	·
CC(C)c1nnc(NC(=O)CCC(=O)NC2CCCCCC2)s1	–	·	–	·	·	·
CCCCCC[n+]1ccccc1/C=C/c1ccc(N(C)C)cc1	·	·	·	–	·	·
CCc1nc2ccc(C(=O)NCCCN3CCCC3=O)cn2c1N(CC)CCOC	·	·	·	–	·	·
Cc1cc(C)nc(N2CCC(C(=O)Nc3ccc(Oc4ccccc4)cc3)CC2)n1	–	–	–	·	–	–
COc1ccc(S(=O)(=O)N(C)C[C@@H]2OCc3cnnn3CCCC(=O)N([C@H](C)CO)C[C@@H]2C)cc1	·	·	·	–	·	·
CN(C)C(=O)c1ccc(NC(=O)CSc2nnc(-c3cccs3)n2N)cc1	·	·	·	–	·	·
CC(=O)NC(c1cc(Cl)c2cccnc2c1O)C(C)C (stereo unspecified)	·	·	·	65	·	·
COc1cc2c(cc1OC)-c1cc(NC3CCCCCC3)nc(=O)n1CC2	·	–	82	·	–	–
O=C(COC(=O)c1cc([N+](=O)[O-])ccc1N1CCOCC1)Nc1ccc(Cl)cc1	–	·	–	–	·	·
CCOc1cc(N2CCOCC2)c(OCC)cc1NC(=O)CN1C(=O)NC(CC)(c2ccc(F)cc2)C1=O (stereo unspecified)	·	·	·	–	·	·
C#CCn1c(=NC(=O)c2ccc(S(=O)(=O)N3CCc4ccccc4C3)cc2)sc2cc(S(N)(=O)=O)ccc21	–	–	–	·	–	61
CCc1nc2c(OCc3c(C)noc3C)cccn2c1N(C=O)Cc1ccc(OC)cc1	·	·	·	–	·	·
Cc1ccc(NC(=O)c2ccc(N/N=C/c3cccc(O)c3)c([N+](=O)[O-])c2)cc1	·	–	–	60	–	53
CCN(CC)C(=O)c1cccc(-c2csc(C(O)c3cccc(OC)c3)n2)c1 (stereo unspecified)	·	·	·	–	·	·
COc1cc2c(cc1OC)-c1cc(N3CCCc4ccccc43)nc(=O)n1CC2	–	–	–	·	–	–
Cc1c(/C(O)=C2/C(=O)C(=O)N(Cc3cccnc3)C2c2ccccn2)cnn1-c1ccccc1 (stereo unspecified)	–	64	–	–	55	–
CC(C)[C@@H]1CC[C@@H](C)C[C@H]1OC(=O)C[n+]1cc(-c2ccc(Cl)cc2)n2c1CCCCC2	–	·	–	80	·	–
Cc1c(N=Nc2c(-c3ccc([N+](=O)[O-])cc3)[nH]n(C(N)=S)c2=O)cccc1[N+](=O)[O-]	–	77	·	–	–	–
O=C1CCN(CCCN2CCC(=O)NC2=S)C(=S)N1	·	·	·	–	·	·
CN1CCN(C2=C(Cl)C(=O)c3ccccc3C2=O)CC1	·	·	·	58	·	·
CC(C)(C)c1ccc(S(=O)(=O)Nc2ccc(Cc3ccncc3)cc2)cc1	67	–	–	·	–	–
C#CC(=O)N(c1cccc(OC)c1)C(C(=O)NC1CCCC1)c1cccs1 (stereo unspecified)	·	109.7	–	·	43.5	93.7
SMILES	Hep lipid drop	STAT3 blocker	Platelet DG rel	H9c2 TAG inh	STAT1 blocker	PPC-1+TRAIL kill
CC(C)c1nnc(NC(=O)CCC(=O)NC2CC2)s1	–	·	55	·	·	·
Fc1ccc([C@@H]2CCNC[C@H]2COc2ccc3c(c2)OCO3)cc1	–	·	–	52!	·	–
Cn1c2c(c(=O)n(C)c1=O)C(C(F)(F)F)(C(F)(F)F)N=C(c1ccc(Cl)cc1)N2	·	89	–	·	71	–
Cc1ccc(S(=O)(=O)Nc2ccc3c(c2)C(=O)N([C@@H](C)CO)C[C@@H](C)[C@@H](CN(C)CC2CC2)OCCCC[C@@H](C)O3)cc1	·	·	·	–	·	·
CC(C)(C)C1CCC(CN2C(Nc3ccccc3)=NC[C@@H]2Cc2ccccc2)CC1 (stereo partly specified)	·	·	·	113.4	·	·
Cc1[nH]c2ccccc2c1/C=N/Nc1nc2ccccc2[nH]1	–	·	–	64	·	–
COC(=O)Cc1ccc(NC(=S)N2CCCC(CO)C2)cc1 (stereo unspecified)	–	–	–	·	–	63
O=C(O)c1ccccc1C=NN1CCCCCC1	·	·	·	–	·	·
Cc1cccc(N=Nc2ccc(O)c3ncccc23)c1	–	–	–	82	–	–
CCN(CC)c1ncnc2c1ncn2[C@H]1CN(Cc2ccc3c(c2)OCO3)C[C@@H](CO)O1	·	·	·	–	·	·
Oc1c(C(c2ccccc2Cl)N2CCCC2)ccc2cccnc12 (stereo unspecified)	–	–	–	62	–	–
O=C(CCl)Nc1ccccc1C(=O)Nc1ccc2c(c1)OCO2	–	·	55	–	·	–
COc1cc2c(cc1OC)-c1cc(Nc3ccccc3)nc(=O)n1CC2	–	·	131	–	·	–
CCCNC(=O)Nc1nc2ccccc2s1	–	·	–	–	·	–
CCc1cccc(CC)c1NC(=S)NCCc1c(C)[nH]c2ccc(C)cc12	–	–	–	–	–	–
O=C(NCc1ccc2c(c1)OCO2)C1CCC(CNS(=O)(=O)c2ccccc2)CC1 (stereo unspecified)	–	–	61	–	–	–
CCNC(=O)C1CCCN(C(=O)c2ccco2)CC1 (stereo unspecified)	·	·	·	–	·	·
CCCCn1c(SCN2C(=O)c3ccccc3C2=O)nc2cc(S(N)(=O)=O)ccc21	·	–	79.7	·	–	–
COc1ccccc1-c1cc(C(F)(F)F)nc(S(=O)(=O)CCCC(=O)O)n1	–	–	–	·	–	–
CC1(C(=O)NS(=O)(=O)c2cccc(C#N)c2)CCN1C(=O)Cc1cc(F)ccc1F (stereo unspecified)	·	·	·	–	·	·
COc1ccc(N/C=C/C(=O)c2ccccc2)cc1	–	·	56	·	·	·
CCCCn1c(N)c(N(Cc2ccccc2OC)C(=O)C(C)Oc2ccc(Cl)cc2)c(=O)[nH]c1=O (stereo unspecified)	–	·	53	–	·	·
O=C(O)C[C@@H]1C(=O)O[C@@H]2C(COC(=O)c3cc(O)c(O)c(O)c3)O[C@@H](OC(=O)c3cc(O)c(O)c(O)c3)[C@@H](OC(=O)c3cc(O)c(O)c4c3[C@H]1[C@H](O)C(=O)O4)[C@H]2OC(=O)c1cc(O)c(O)c(O)c1 (stereo partly specified)	–	·	·	·	·	–
CC(C)N1CCc2c(sc(NC(=O)c3ccc([N+](=O)[O-])o3)c2C(N)=O)C1	–	·	–	–	·	·
C=CCN1C(=O)C(=Cc2ccc3c(c2)CCC3)SC1=S	·	·	·	–	·	·
SMILES	Hep lipid drop	STAT3 blocker	Platelet DG rel	H9c2 TAG inh	STAT1 blocker	PPC-1+TRAIL kill
CSc1nc(N)n2nc(-c3ccc(Cl)cc3)cc2n1	–	·	67	–	·	–
CC(C)c1ccc(CN(C)C(=O)c2ccc(S(=O)(=O)NCc3ccco3)cc2)cc1	·	·	·	–	·	·
Cc1ccc(C(C(=O)NC2CCCC2)N(C(=O)c2csnn2)c2ccccc2)o1 (stereo unspecified)	–	·	–	·	·	·
CC(CC(=O)c1ccc(F)cc1)N1CCN(c2ccccc2)CC1 (stereo unspecified)	·	·	·	–	·	·
O=C(Nc1ccc2oc(-c3cccnc3)nc2c1)c1ccc([N+](=O)[O-])o1	–	–	–	75	–	–
Cc1ccc2[nH]c3c(N4CCc5ccccc5C4)ncnc3c2c1	·	73	–	–	–	–
COc1ccc2c(c1OC)C(=O)N1c3ccccc3C(=O)N(c3ccccc3)C21 (stereo unspecified)	–	49	–	·	53	–
CC1CC(=O)Nc2ccccc2N1C(=O)Nc1ccc(F)cc1F (stereo unspecified)	·	·	–	–	·	–
